Rows were chosen to be rich in hits. Some 1.3% of all compounds tested hit in one or more screens of this group.
Diaph inh CS = inhibits diaphorase or chemically oxidizes, flagging diaphorase assay artifacts. 0.69% of 190,000 active. diaphorase resazurin-to-resorufin fluorescence, NADH, 16 min; bacterial (C. kluyveri) enzyme, not human. inhibition, % at 20 µM;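 active means primary screen inhibition at 20 µM above a set limit, cut at about 50% in these data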;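 further: plate controls were DMSO with full reaction for no effect and wells lacking NADH for full effect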
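material = Clostridium kluyveri diaphorase enzyme | amount = 0.14 U/mL diaphorase, enzyme working solution | schedule = incubation 16 min, room temperature | detection = fluorescence of resorufin formed from resazurin, Ex 544/Em 590 nm | benchmarks = positive control minus NADH, DMSO neutral control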
Diaph act CS = counter-screen for diaphorase-based assays: diaphorase activators and chemical reducers; Diaphorase/resazurin coupled assay, resorufin fluorescence, 16 min; stronger effect = higher value; 1 = vehicle wells, 0 = NADH-free wells; activation factor at 20 µM; 0.005% of 190,000 active;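 active means diaphorase activity raised at least twofold by the compound at 20 µM; inactive means activation factor below 2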
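Material: bacterial diaphorase enzyme (C. kluyveri); amount: enzyme 0.07 U/mL final; reagent: NADH substrate 0.114 mM plus resazurin dye 0.1 mM, final; doses: single compound dose of 20 µM, 1% DMSO final; timing: 16 min enzyme reaction, ambient temperature; measured by: fluorescence of resorufin, 544 nm excitation, 590 nm emission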
TbHK1 inh = blocks Trypanosoma brucei hexokinase 1 activity | inhibition, % at 10 µM | 0.11% of 220,000 active | recombinant TbHK1, G6PDH-coupled NADH A340 | AID 1430;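 active means inhibition of 50% or more in the single-dose primary screen; inactive means inhibition below 50%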
HKDC1 inhibitor = HKDC1 (human) hexokinase inhibition. recombinant HKDC1, G6PDH/diaphorase resazurin coupled fluorescence. AID 493160. 0.16% of 340,000 active. inhibition, % at 20 µM. Q2TB90;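 active means inhibition above about 35% when tested at 20 µM, limit read from the data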;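 further: plate controls were DMSO wells with enzyme for no effect and DMSO wells lacking enzyme for full effect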
Target sequence (Q2TB90 whole entry, looked up): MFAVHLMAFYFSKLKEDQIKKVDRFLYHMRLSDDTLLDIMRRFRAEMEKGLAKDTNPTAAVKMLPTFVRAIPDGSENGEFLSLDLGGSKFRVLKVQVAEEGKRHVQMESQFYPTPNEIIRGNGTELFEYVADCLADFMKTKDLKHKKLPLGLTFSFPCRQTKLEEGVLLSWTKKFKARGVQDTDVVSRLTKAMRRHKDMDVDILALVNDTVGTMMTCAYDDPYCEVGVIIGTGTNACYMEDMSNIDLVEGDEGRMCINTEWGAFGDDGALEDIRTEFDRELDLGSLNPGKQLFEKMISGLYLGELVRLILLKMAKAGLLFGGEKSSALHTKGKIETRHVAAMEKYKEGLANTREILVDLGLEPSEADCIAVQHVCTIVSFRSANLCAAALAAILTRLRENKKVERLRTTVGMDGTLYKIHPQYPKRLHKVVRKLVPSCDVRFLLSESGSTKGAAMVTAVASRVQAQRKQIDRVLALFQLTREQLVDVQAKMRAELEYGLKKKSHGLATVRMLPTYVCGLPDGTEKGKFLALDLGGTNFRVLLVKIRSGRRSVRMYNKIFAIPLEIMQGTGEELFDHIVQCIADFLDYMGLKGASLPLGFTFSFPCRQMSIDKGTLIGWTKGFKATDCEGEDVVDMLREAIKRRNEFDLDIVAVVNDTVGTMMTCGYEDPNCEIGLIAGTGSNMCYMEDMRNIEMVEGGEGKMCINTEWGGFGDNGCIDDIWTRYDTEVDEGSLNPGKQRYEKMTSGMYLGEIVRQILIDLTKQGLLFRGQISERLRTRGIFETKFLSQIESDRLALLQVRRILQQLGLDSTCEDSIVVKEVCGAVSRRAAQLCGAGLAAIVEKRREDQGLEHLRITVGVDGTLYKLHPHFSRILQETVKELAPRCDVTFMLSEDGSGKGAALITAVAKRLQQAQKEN
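Assay system – recombinant HKDC1 (HK5) hexokinase enzyme, produced in-house · Input – HKDC1 at 5 µg/mL · Reagent – glucose plus 1 mM ATP as hexokinase substrates · Timing – 90 min reaction incubation at room temperature, dark · Measured by – G6PDH/diaphorase-coupled fluorescence, 1 mM NADP, 100 µM resazurin, 525/613 nm · Benchmarks – DMSO-enzyme wells negative, buffer-substituted wells positive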
G6PDH counter-1 = L. mesenteroides G6PDH inhibition counter-screen | Purified L. mesenteroides G6PDH, diaphorase/resazurin coupled fluorescence, 45 min | 0.12% of 200,000 active | inhibition, % at 5 µM; in the data active means inhibition above about 50%
PfG6PD inh = PfG6PD (Plasmodium falciparum) enzyme inhibition | inhibition, % at 20 µM | PfGluPho enzyme, NADPH resazurin-diaphorase fluorescence | 0.78% of 350,000 active;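 active means inhibition reaching at least a set limit at 20 µM in the primary screen, cut at about 59% in these data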;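 further: 0% = DMSO wells with substrate and 100% = DMSO wells lacking glucose-6-phosphate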
G6PDH counter-2 = inhibits Leuconostoc G6PDH, counter-screen for TbHK1 inhibitors; shares compounds with TbHK1 inh; purified G6PDH, NADH absorbance, 1 h; 7% of 210 active; inhibition, % at 10 µM;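 active means at least 50% inhibition in the glucose-6-phosphate dehydrogenase coupled counterscreen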
TbHK1 rescreen = confirmation of Trypanosoma brucei hexokinase 1 inhibitors; shares compounds with TbHK1 inh; recombinant TbHK1, G6PDH-coupled NADH A340 absorbance; inhibition, % at 10 µM; 10% of 210 active; AID 2560;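 active means inhibition of at least 50% in both of the two screening runs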;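 further: 0% and 100% set by the maximum and minimum signal control wells on each plate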
HKDC1 act conf2 = HKDC1 (human) activation, single-dose confirmed; shares compounds with HKDC1 inhibitor; recombinant HKDC1, G6PDH/diaphorase resazurin fluorescence; stronger effect = lower value; inhibition, % at 20 µM; 14% of 740 active;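 active means inhibition at or below a set negative limit, negative inhibition meaning the enzyme was activated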
PfG6PD confirm = PfG6PD inhibition, single-dose confirmed. recombinant PfGluPho, NADPH-diaphorase-resazurin fluorescence. AID 504753. shares compounds with PfG6PD inh. inhibition, % at 20 µM. 34% of 2,400 active;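 active means inhibition of at least 50% at 20 µM in any single replicate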;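 further: 0% = DMSO with substrate and 100% = DMSO lacking glucose-6-phosphate substrate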
Diaphorase 10uM = counter-screen for P. falciparum G6PD inhibitors: diaphorase inhibitors, oxidizers | 39% of 820 active | inhibition, % at 20 µM | shares compounds with PfG6PD inh | diaphorase-coupled resazurin reduction, fluorescence, NADPH 10 uM | AID 504862;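 active means average inhibition reaching 50% or more with the compound at 20 µM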;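 further: resorufin red fluorescence formed as diaphorase reduces resazurin using NADPH; 0% = DMSO with enzyme and 100% = DMSO without enzyme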
Diaph ctr 30uM = inhibits diaphorase or oxidizes, flagging false PfG6PD hits. shares compounds with PfG6PD inh. Diaphorase/resazurin coupled assay, resorufin fluorescence, 30 uM NADPH. inhibition, % at 20 µM. 29% of 820 active. AID 504863;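 active means inhibition averaging 50% or more, tested at 20 µM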;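 further: 0% = DMSO with enzyme and 100% = DMSO wells lacking diaphorase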
Active calls of the source: *.

What do the screens show for `CNc1nc(-c2ccccc2)[n+](-c2ccc(C)cc2)s1`?
Diaph inh CS: 26.1; Diaph act CS: 0.7; TbHK1 inh: 61.1*; HKDC1 inhibitor: 19.2; G6PDH counter-1: 21.1; PfG6PD inh: 108.4*; G6PDH counter-2: 17.2; TbHK1 rescreen: 84.9*; PfG6PD confirm: 107.1*; Diaphorase 10uM: -24.9; Diaph ctr 30uM: -12.8

What do the screens show for `C=CC1=C(C(=O)O)N2C(=O)C(NC(=O)Cc3ccccc3)C2SC1` (stereo not given)?
Diaph inh CS: 18.1; Diaph act CS: 0.8; TbHK1 inh: 7.3; HKDC1 inhibitor: 40.2*; G6PDH counter-1: -0.1; PfG6PD inh: 9.6; HKDC1 act conf2: -8.1

How did NC(=O)Cc1ccc(C(=O)c2ccc(Cl)cc2Cl)s1 do in these assays?
Diaph inh CS: 11.3; Diaph act CS: 0.9; TbHK1 inh: -2.3; HKDC1 inhibitor: -1.9; G6PDH counter-1: 10.9; PfG6PD inh: -15.1

Results for COc1ccc(N2CCC(CNC(=S)Nc3cccc(OC)c3)C2)cc1 (stereo not given) ?
Diaph inh CS: 0.0; Diaph act CS: 1; TbHK1 inh: 12.2; G6PDH counter-1: -9.8

What do the screens show for `CN(Cc1cc(Cl)cc(Cl)c1)[C@H]1C[C@H]2c3[nH]c4ccccc4c3CCN2C(=O)[C@H]1CO`?
PfG6PD inh: -4.1

How did Cc1ccc(-c2nc(N)s[n+]2-c2ccccc2)cc1 do in these assays?
Diaph inh CS: 27.1; Diaph act CS: 0.7; TbHK1 inh: 98.1*; HKDC1 inhibitor: -6.3; G6PDH counter-1: 6.7; PfG6PD inh: 109.5*; G6PDH counter-2: 14.5; TbHK1 rescreen: 94.9*; PfG6PD confirm: 55.9*; Diaphorase 10uM: -35.0; Diaph ctr 30uM: -22.6

Results for Cc1ccc(NC(=S)NCC2CCN(C(C)c3ccccc3)C2)cc1 (stereo not given) ?
Diaph inh CS: 9.9; Diaph act CS: 0.9; TbHK1 inh: 3.5; HKDC1 inhibitor: -2.3; G6PDH counter-1: 5.6; PfG6PD inh: 9.6

How did Cc1ccc(NC(=S)Nc2ccccn2)cc1C do in these assays?
TbHK1 inh: 26.8; HKDC1 inhibitor: -0.5; PfG6PD inh: 4.7

How did Cc1ccccc1-n1sc2cc(F)ccc2c1=O do in these assays?
Diaph inh CS: 9.8; Diaph act CS: 0.9; TbHK1 inh: 55.4*; HKDC1 inhibitor: 4.0; G6PDH counter-1: 6.1; PfG6PD inh: 113.8*; G6PDH counter-2: -2.1; TbHK1 rescreen: 78.6*; PfG6PD confirm: 114.2*; Diaphorase 10uM: -11.5; Diaph ctr 30uM: -24.9

Results for COc1ccc(C2c3cc(OC)c(OC)cc3CCN2C(=O)c2ccccc2Br)cc1OC (stereo not given) ?
HKDC1 inhibitor: -4.7; PfG6PD inh: -16.0

How did O=C(Nc1ccccn1)N1CCOCC1 do in these assays?
Diaph inh CS: 2.6; Diaph act CS: 1; TbHK1 inh: -6.9; HKDC1 inhibitor: -9.2; G6PDH counter-1: 6.6; PfG6PD inh: -5.3

What do the screens show for `COCCNc1ccc([N+](=O)[O-])cc1C(=O)Nc1cccc(C)n1`?
Diaph inh CS: 10.9; Diaph act CS: 0.9; TbHK1 inh: -21.0; HKDC1 inhibitor: -57.6; G6PDH counter-1: -0.6; PfG6PD inh: -2.0; HKDC1 act conf2: -14.4

What do the screens show for `O=C(c1ccccc1)c1ccc(CN2C(=O)c3ccccc3C2=O)o1`?
Diaph inh CS: 9.6; Diaph act CS: 0.9; TbHK1 inh: -13.9; HKDC1 inhibitor: -8.8; G6PDH counter-1: 10.1; PfG6PD inh: 7.6

How did Cc1snc(SCC(=O)c2ccc(F)cc2)c1C#N do in these assays?
Diaph inh CS: 4.2; Diaph act CS: 1; TbHK1 inh: 0.4; HKDC1 inhibitor: -11.4; G6PDH counter-1: -1.7; PfG6PD inh: 4.5

How did O=[N+]([O-])c1ccc(N/N=C/C=C/c2ccco2)cc1 do in these assays?
HKDC1 inhibitor: 1.4; PfG6PD inh: 57.4

What do the screens show for `O=C1CN(C(=O)COC(=O)CCC(=O)c2ccc3c(c2)OCCO3)c2ccccc2N1`?
Diaph inh CS: -0.8; Diaph act CS: 1; TbHK1 inh: 50.1*; HKDC1 inhibitor: -1.1; G6PDH counter-1: 2.2; PfG6PD inh: -2.7; G6PDH counter-2: -5.8; TbHK1 rescreen: -4.7

How did NS(=O)(=O)c1ccc(N/N=C/c2ccc(O)c(O)c2O)c([N+](=O)[O-])c1 do in these assays?
TbHK1 inh: 67.5*; HKDC1 inhibitor: 36.4*; PfG6PD inh: 87.0*; G6PDH counter-2: -41.2; TbHK1 rescreen: 14.9; HKDC1 act conf2: -11.0; PfG6PD confirm: 69.9*; Diaphorase 10uM: 5.4; Diaph ctr 30uM: -3.0

What do the screens show for `CC(=O)NC1C(=O)N(CCN2CCOCC2)c2ccc(Br)cc21` (stereo not given)?
HKDC1 inhibitor: 80.8*; PfG6PD inh: 18.9; HKDC1 act conf2: 61.0

Results for O=C(NC1CCCCC1)C1CCN(S(=O)(=O)N2CCOCC2)CC1 ?
Diaph inh CS: 3.5; Diaph act CS: 1; TbHK1 inh: 58.4*; HKDC1 inhibitor: -6.9; G6PDH counter-1: -4.0; PfG6PD inh: -10.2; G6PDH counter-2: -12.9; TbHK1 rescreen: 1.8

What do the screens show for `COc1ccccc1-c1nnn(CC#N)n1`?
Diaph inh CS: 13.7; Diaph act CS: 0.9; TbHK1 inh: 52.3*; HKDC1 inhibitor: -9.7; G6PDH counter-1: -4.3; PfG6PD inh: -15.5; G6PDH counter-2: -6.2; TbHK1 rescreen: -4.2

How did COCCC(=O)N1CCC(Oc2ccc(C(=O)N3CCCC(CCCO)C3)cc2)CC1 (stereo not given) do in these assays?
HKDC1 inhibitor: 5.5; PfG6PD inh: -17.4

What do the screens show for `O=C(COc1ccc(Br)cc1)NNC(=S)NC(=O)c1ccccc1[N+](=O)[O-]`?
Diaph inh CS: 44.5; Diaph act CS: 0.6; TbHK1 inh: 60.9*; HKDC1 inhibitor: -14.0; G6PDH counter-1: 3.1; PfG6PD inh: -22.2; G6PDH counter-2: -20.1; TbHK1 rescreen: -6.1

How did NCCC(=O)N1c2ccccc2Sc2ccccc21 do in these assays?
HKDC1 inhibitor: -3.0; PfG6PD inh: -6.8

What do the screens show for `C=CCNC(=S)N/N=C(\C)c1ccccn1`?
Diaph inh CS: -11.8; Diaph act CS: 1.1; TbHK1 inh: -3.8; HKDC1 inhibitor: -43.5; G6PDH counter-1: 10.2; PfG6PD inh: 36.5; HKDC1 act conf2: -5.8

What do the screens show for `COc1cc(/C=C(\C#N)c2nc3c(s2)CCCC3)ccc1O`?
Diaph inh CS: 20.2; Diaph act CS: 0.8; TbHK1 inh: 53.7*; G6PDH counter-1: -2.3; G6PDH counter-2: -48.4; TbHK1 rescreen: 87.7*

Assay outcomes: PubChem BioAssay, several laboratories
